# MT stabilize HCS: stabilizes microtubules in HeLa cells. HeLa tubulin immunostaining HCS, 24 h; share of cells brighter than vehicle mean+2SD. AID 2205. % tubulin-high responders, % at 10 µM. 0.83% of 200,000 active;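 active = plate Z-score above 3 for both tubulin-high and condensed-nucleus cell shares, with cell loss under 80%, at 10 µM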;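 note: anti alpha tubulin signal scored within the nucleus-defined area of each cell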
# IEC-6 cytotox: kills IEC-6 intestinal cells in KLF5 counter-screen. IEC-6 cytotoxicity, luminescence viability. AID 1825. inhibition, % at 5 µM. 0.78% of 290,000 active; in the data active = inhibition above about 22%;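 note: 0% = plate median of test compound wells and 100% = cytotoxic reference compound wells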
# bCat nuc transl: alters nuclear translocation of beta-catenin in HeLa cells | nuclear translocation activity, % at 5 µM | AID 1665 | immunofluorescence imaging | 0.3% of 190,000 active;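 active = nuclear translocation activity above 50% at 5 µM, with a well cell count of 50 or more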;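 note: per-cell ratio of nuclear to cytoplasmic median beta-catenin stain intensity; plate controls were DMSO negative control for no effect and GSK-3 inhibitor IX positive control for full effect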
#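 Signal – beta-catenin immunofluorescence imaging with DAPI · Test system – human HeLa cell line · Dosing – 5 µM primary single dose, 0.1% DMSO, 0.02–20 µM confirmation series · Measure – % activation, nuclear-to-cytoplasmic median beta-catenin signal ratio per cell · Incubation – 24 h compound exposure at 37°C, 5% CO2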
# Ba/F3 V617F tox: lowers viability of Ba/F3 cells expressing EpoR and JAK2V617F | ATP luminescence | 1.1% of 220,000 active | inhibition, % at 5.6 µM | AID 1446;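 active = inhibition above the campaign mean plus 3 SD over all tested compounds, cut at about 24% in these data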;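 note: cytokine-independent growth of Ba/F3 cells driven by EpoR plus mutant JAK2; 0% = DMSO-treated cells and 100% = JAK inhibitor I control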
# APP transl inh: APP translation inhibition; SH-SY5Y APP 5'UTR-luciferase reporter, luminescence; inhibition, % at 2 µM; 0.82% of 190,000 active;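 active = inhibition above a set limit, derived from the sample mean plus 3 SD, cut at about 45% in these data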
# BaF3 parental: reduces parental Ba/F3 cell viability, JAK2V617F counter-screen. CellTiter-Glo ATP luminescence. inhibition, % at 5.6 µM. 1.1% of 220,000 active. AID 1486;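 active = inhibition above a per-campaign cutoff, the mean inhibition of all tested compounds plus 3 SD, cut at about 27% in these data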;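 note: 0% = DMSO wells and 100% = JAK Inhibitor I control wells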
# Starred values were filed as active, the others as inactive; nt = not tested or not shown. Sampled rows, rich in hits. Any-hit rate of the full collection: about 2.2%.
SMILES,MT stabilize HCS,IEC-6 cytotox,bCat nuc transl,Ba/F3 V617F tox,APP transl inh,BaF3 parental
COc1ccc(CNC(=O)C2CCCN(c3ncnc4c3nc3n4CCCCC3)C2)cc1 (stereo not given),nt,1,nt,nt,nt,nt
CCO[C@H]1OC(C(N)=O)=C[C@@H](c2coc3ccccc3c2=O)[C@@H]1CCCO,1,2,0,2,-2,2
Cc1cccc(-c2ocnc2C(=O)Nc2ccccc2NC(=O)c2ccccn2)c1,nt,17,nt,nt,nt,nt
CN(C)c1ccc(NC2=C(Cl)C(=O)c3ccccc3C2=O)cc1,3,25*,-1,4,94*,7
CSc1ccccc1NC(=O)CO/N=C(\C)c1cc2ccccc2o1,1,36*,nt,-2,-27,3
O=C(CSc1cccc[n+]1[O-])N1CCCCCC1,2,-1,0,0,1,6
O=C(CSc1nc2ccccc2n1Cc1ccc(Cl)cc1)N/N=C/c1ccc(C(=O)O)cc1,2,-4,0,0,54*,6
CCc1ccc(NC(=O)CCNS(=O)(=O)c2cccc3nsnc23)cc1,1,2,2,5,-5,61*
OC(CNc1ccccc1)COc1ccc(OCC(O)CNc2ccccc2)cc1 (stereo not given),2,16,-4,24*,-7,34*
O=C(Nc1ccc(Nc2ccccc2)cc1)C(Cl)(Cl)Cl,4,-6,nt,-4,6,50*
Cn1nc(CC(=O)Nc2ccc3c(c2)OCCO3)c2ccccc2c1=O,4,8,nt,48*,5,53*
Nc1cc[n+](CC(=O)c2ccc3c(c2)OCCO3)cc1,5,-4,nt,90*,-18,71*
CCN(CC)C(=O)Cn1cc(S(=O)(=O)CC(=O)Nc2ccc(F)cc2F)c2ccccc21,nt,-7,nt,nt,nt,nt
COc1ccc(-n2c(SCC(=O)N3CCOCC3)nc3ccccc3c2=O)cc1,nt,-6,nt,nt,nt,nt
Cc1ccc(S(=O)(=O)NC(CC(=O)n2nc(C)cc2C)c2ccccc2)cc1 (stereo not given),2,4,nt,-3,3,4
COc1cc(OC)cc(-c2nnc(SCC(=O)Nc3cc(C)on3)o2)c1,3,-5,nt,1,-8,95*
C/C(=N\NC(=O)CCC(=O)O)c1c(-c2ccccc2)c2cc(Br)ccc2[nH]c1=O,nt,3,-1,-4,nt,0
COC(=O)c1[nH]c2ccc(F)cc2c1NS(=O)(=O)c1ccc(OC)cc1,23*,52*,40,81*,89*,61*
S=C(Nc1ccc(Cl)cc1)N(CCCN1CCOCC1)Cc1ccco1,4,-5,1,37*,14,32*
O=C1/C(=C/c2ccccn2)COc2ccccc21,3,-8,-4,-4,5,-3
COc1ccc(C)cc1S(=O)(=O)N1CCN(C(=O)c2ncoc2-c2cccc(F)c2)CC1,nt,6,nt,nt,nt,nt
Cc1ccc(NC(=O)C[n+]2cc(-c3ccccc3)n3c2CCC3)c(C)c1,nt,-8,0,-6,nt,0
O=C(N/N=C/c1c[nH]c2ccccc12)c1ccccc1,nt,0,nt,nt,nt,nt
CCN1CC(CN(C)Cc2nc(-c3ccc(C(F)(F)F)cc3)no2)CC1=O (stereo not given),2,-9,57*,-5,11,4
COc1ccccc1-n1cnc2cc(NCc3cccs3)ccc21,18*,82*,162*,73*,93*,73*
SMILES,MT stabilize HCS,IEC-6 cytotox,bCat nuc transl,Ba/F3 V617F tox,APP transl inh,BaF3 parental
COC(=O)c1ccc(NC(=O)CS(=O)(=O)c2ccccc2)cc1,nt,4,nt,nt,nt,nt
COC(=O)c1[nH]c2c(c1C)C(=O)CC(c1ccc(C)cc1)C2 (stereo not given),3,5,2,1,14,4
Clc1ccc(-c2c[n+]3c(n2-c2ccccc2)SCC3)cc1,5,5,-1,67*,-18,88*
CNC(=S)N1N=C(c2ccc(C)cc2)CC1c1cc(OC)ccc1OC (stereo not given),12*,13,1,-2,-19,2
COc1cc(-c2noc(C)c2C#Cc2nccn2C)cc(OC)c1OC,nt,16,nt,nt,nt,nt
N=c1c2c(n(Cc3ccc(F)cc3)c3c1CCC3)CCC2,3,1,2,49*,4,65*
N#CC1=C(N)Oc2c(ccc3cccnc23)C1c1cccnc1 (stereo not given),22*,-13,56*,0,18,7
CCCCCCOc1ccc(/C(C)=N/NC2=NCCN2)cc1[N+](=O)[O-],4,-1,4,-1,22,2
COc1ccc(/C=N/NC(=O)c2nc(-c3ccccc3)n(-c3ccccc3)n2)c(O)c1,7,3,3,-4,49*,2
